Key:
HL-60 [1] = experiment: Cytotoxicity against human HL-60 cells assessed as cell viability at 10 uM by CellTiter Glo luminescent assay relative to control; format: functional; conditions: read-out: Activity
Method in brief: (§1)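 Single-concentration screen at 10 µM; percentage viability measured by CellTiter-Glo luminescent quantitation of ATP in metabolically active cells.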

HCT-116 [2] = experiment: Cytotoxicity against human HCT-116 cells assessed as cell viability at 10 uM by CellTiter Glo luminescent assay relative to control; format: functional; conditions: read-out: Activity; method in brief: as §1
HL-60 [3] = experiment: Cytotoxicity against human HL-60 cells assessed as reduction in cell viability by CellTiter Glo luminescent assay; format: functional, cell-based
Method in brief: (§2)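 CellTiter-Glo luminescent read-out of cellular ATP, taken as proportional to viable cell number; percentage viability measured and IC50 derived. MRC5 used as normal (non-cancer) line.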

HCT-116 [4] = experiment: Cytotoxicity against human HCT-116 cells assessed as reduction in cell viability by CellTiter Glo luminescent assay; format: functional, cell-based; method in brief: as §2
A549 = experiment: Cytotoxicity against human A549 cells assessed as reduction in cell viability by CellTiter Glo luminescent assay; format: functional, cell-based; method in brief: as §2
MCF7 = experiment: Cytotoxicity against human MCF7 cells assessed as reduction in cell viability by CellTiter Glo luminescent assay; format: functional, cell-based; method in brief: as §2
PC-3 = experiment: Cytotoxicity against human PC-3 cells assessed as reduction in cell viability by CellTiter Glo luminescent assay; format: functional, cell-based; method in brief: as §2
U-87 MG = experiment: Cytotoxicity against human U-87 MG cells assessed as reduction in cell viability by CellTiter Glo luminescent assay; format: functional, cell-based, U-87MG ATCC; method in brief: as §2
SK-OV-3 = experiment: Cytotoxicity against human SK-OV-3 cells assessed as reduction in cell viability by CellTiter Glo luminescent assay; format: functional, cell-based; method in brief: as §2
MRC5 = experiment: Cytotoxicity against human MRC5 cells assessed as reduction in cell viability by CellTiter Glo luminescent assay; format: cell-based; method in brief: as §2
[5] = Selectivity index, ratio of IC50 for human MRC5 cells to IC50 for human HL60 cells by CellTiter Glo luminescent assay; format: toxicity; conditions: MRC5 cells versus HL60 cells, read-out: Ratio IC50
[6] = Selectivity index, ratio of IC50 for human MRC5 cells to IC50 for human A549 cells by CellTiter Glo luminescent assay; format: toxicity; conditions: MRC5 cells versus A549 cells, read-out: Ratio IC50
Method in brief: (§3)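 Safety ratio computed as IC50 in MRC5 normal cells divided by IC50 in the cancer line, both from CellTiter-Glo ATP-luminescence viability assays.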

[7] = Selectivity index, ratio of IC50 for human MRC5 cells to IC50 for human MCF7 cells by CellTiter Glo luminescent assay; format: toxicity; conditions: MRC5 cells versus MCF7 cells, read-out: Ratio IC50; method in brief: as §3
[8] = Selectivity index, ratio of IC50 for human MRC5 cells to IC50 for human PC-3 cells by CellTiter Glo luminescent assay; format: toxicity; conditions: MRC5 cells versus PC-3 cells, read-out: Ratio IC50; method in brief: as §3
[9] = Selectivity index, ratio of IC50 for human MRC5 cells to IC50 for human U-87 MG cells by CellTiter Glo luminescent assay; format: toxicity; conditions: MRC5 cells versus U-87 MG cells, read-out: Ratio IC50; method in brief: as §3
[10] = Selectivity index, ratio of IC50 for human MRC5 cells to IC50 for human SK-OV-3 cells by CellTiter Glo luminescent assay; format: toxicity; conditions: MRC5 cells versus SK-OV-3 cells, read-out: Ratio IC50; method in brief: as §3
[11] = Selectivity index, ratio of IC50 for human MRC5 cells to IC50 for human HCT-116 cells by CellTiter Glo luminescent assay; format: toxicity; conditions: MRC5 cells versus HCT-116 cells, read-out: Ratio IC50; method in brief: as §3
[12] = Selectivity index, ratio of IC50 for human HL-60 cells to IC50 for human HCT-116 cells by CellTiter Glo luminescent assay; format: functional

SMILES | viability at 10 µM (HL-60 [1]) | viability at 10 µM (HCT-116 [2]) | IC50 (HL-60 [3]) | also measured
C=C(CC)C(=O)c1ccc(OCC(=O)NC2CCN(S(=O)(=O)c3ccc(OC)cc3OC)CC2)c(Cl)c1Cl | 11% | 90% | 860 nM | –
C=C(CC)C(=O)c1ccc(OCC(=O)NC2CCN(S(=O)(=O)c3ccc([N+](=O)[O-])cc3)CC2)c(Cl)c1Cl | 23% | 100% | 2470 nM | –
C=C(CC)C(=O)c1ccc(OCC(=O)N2CCN(S(=O)(=O)c3cc(Cl)ccc3OC)CC2)c(Cl)c1Cl | 24% | 75% | 1410 nM | –
C=C(CC)C(=O)c1ccc(OCC(=O)N2CCN(S(=O)(=O)c3cccc4cccnc34)CC2)c(Cl)c1Cl | 28% | 100% | 2980 nM | –
C=C(CC)C(=O)c1ccc(OCC(=O)NCCNS(=O)(=O)c2cccc3cccnc23)c(Cl)c1Cl | 20% | 100% | 1330 nM | –
C=C(CC)C(=O)c1ccc(OCC(=O)NCCNS(C)(=O)=O)c(Cl)c1Cl | 21% | 62% | 940 nM | –
C=C(CC)C(=O)c1ccc(OCC(=O)NC2CCN(S(=O)(=O)c3cc(Cl)ccc3OC)CC2)c(Cl)c1Cl | 16% | – | 700 nM | IC50 (HCT-116 [4]): 790 nM; IC50 (A549): 55 nM; IC50 (MCF7): 97 nM; IC50 (PC-3): 76 nM; IC50 (U-87 MG): 307 nM; IC50 (SK-OV-3): 150 nM; IC50 (MRC5): 900 nM; selectivity ratio [5]: 1.28; selectivity ratio [6]: 16.3; selectivity ratio [7]: 9.27; selectivity ratio [8]: 11.8; selectivity ratio [9]: 2.93; selectivity ratio [10]: 6; selectivity ratio [11]: 1.13
C=C(CC)C(=O)c1ccc(OCC(=O)NC2CCN(S(=O)(=O)C3CCCCC3)CC2)c(Cl)c1Cl | 41% | 61% | 2940 nM | –
C=C(CC)C(=O)c1ccc(OCC(=O)N2CCN(S(=O)(=O)c3ccc(OC)cc3)CC2)c(Cl)c1Cl | 17% | 21% | 590 nM | IC50 (HCT-116 [4]): 50 nM; IC50 (A549): 64 nM; IC50 (MCF7): 56 nM; IC50 (PC-3): 24 nM; IC50 (U-87 MG): 207 nM; IC50 (SK-OV-3): 219 nM; IC50 (MRC5): 100 nM; selectivity ratio [5]: 0.16; selectivity ratio [6]: 1.54; selectivity ratio [7]: 1.78; selectivity ratio [8]: 4.03; selectivity ratio [9]: 0.48; selectivity ratio [10]: 0.45; selectivity ratio [11]: 2; Ratio IC50 [12]: 12
C=C(CC)C(=O)c1ccc(OCC(=O)NC2CCN(S(=O)(=O)c3ccc(C)cc3)CC2)c(Cl)c1Cl | 25% | 100% | 980 nM | –
C=C(CC)C(=O)c1ccc(OCC(=O)N2CCN(S(=O)(=O)c3ccc(C)cc3)CC2)c(Cl)c1Cl | 64% | 100% | – | –
C=C(CC)C(=O)c1ccc(OCC(=O)NC2CCN(S(C)(=O)=O)CC2)c(Cl)c1Cl | 26% | 73% | 3330 nM | –
C=C(CC)C(=O)c1ccc(OCC(=O)NCCNS(=O)(=O)c2ccc(OC)cc2)c(Cl)c1Cl | 24% | 97% | 860 nM | –
COc1cccc2c1C(=O)c1c(O)c3c(c(O)c1C2=O)C[C@@](O)(C(=O)CO)C[C@@H]3O[C@H]1C[C@H](N)[C@H](O)[C@H](C)O1 [DOXORUBICIN] | – | – | 10 nM | IC50 (HCT-116 [4]): 90 nM; IC50 (A549): 56 nM; IC50 (MCF7): 120 nM; IC50 (PC-3): 2 nM; IC50 (U-87 MG): 90 nM; IC50 (MRC5): 39 nM
C=C(CC)C(=O)c1ccc(OCC(=O)N2CCN(S(=O)(=O)C3CCCCC3)CC2)c(Cl)c1Cl | 32% | 100% | 2320 nM | –
C=C(CC)C(=O)c1ccc(OCC(=O)NCCNS(=O)(=O)c2ccc(OC)c(OC)c2)c(Cl)c1Cl | 19% | 97% | 3360 nM | –
C=C(CC)C(=O)c1ccc(OCC(=O)NCCNS(=O)(=O)c2ccc([N+](=O)[O-])cc2)c(Cl)c1Cl | 27% | 59% | 580 nM | –
C=C(CC)C(=O)c1ccc(OCC(=O)N2CCN(S(C)(=O)=O)CC2)c(Cl)c1Cl | 24% | 68% | 3390 nM | –
C=C(CC)C(=O)c1ccc(OCC(=O)NCCNS(=O)(=O)c2cc(Cl)ccc2OC)c(Cl)c1Cl | 18% | 78% | 1600 nM | –
C=C(CC)C(=O)c1ccc(OCC(=O)NCCNS(=O)(=O)c2ccc(C)cc2)c(Cl)c1Cl | 17% | 100% | 2370 nM | –
C=C(CC)C(=O)c1ccc(OCC(=O)NC2CCN(S(=O)(=O)c3ccc(OC)c(OC)c3)CC2)c(Cl)c1Cl | 25% | 99% | 1310 nM | –
C=C(CC)C(=O)c1ccc(OCC(=O)NCCNS(=O)(=O)c2ccc(OC)cc2OC)c(Cl)c1Cl | 35% | 77% | 2790 nM | –
C=C(CC)C(=O)c1ccc(OCC(=O)NC2CCN(S(=O)(=O)c3cccc4cccnc34)CC2)c(Cl)c1Cl | 34% | 84% | 970 nM | –
C=C(CC)C(=O)c1ccc(OCC(=O)N2CCN(S(=O)(=O)c3ccc(OC)c(OC)c3)CC2)c(Cl)c1Cl | 100% | 89% | – | –
C=C(CC)C(=O)c1ccc(OCC(=O)N2CCN(S(=O)(=O)c3ccc([N+](=O)[O-])cc3)CC2)c(Cl)c1Cl | 24% | 100% | 3260 nM | –
C=C(CC)C(=O)c1ccc(OCC(=O)NCCNS(=O)(=O)C2CCCCC2)c(Cl)c1Cl | 28% | 91% | 1340 nM | –
C=C(CC)C(=O)c1ccc(OCC(=O)N2CCN(S(=O)(=O)c3ccc(OC)cc3OC)CC2)c(Cl)c1Cl | 15% | 40% | 3190 nM | –
C=C(CC)C(=O)c1ccc(OCC(=O)NC2CCN(S(=O)(=O)c3ccc(OC)cc3)CC2)c(Cl)c1Cl | 25% | 45% | 630 nM | IC50 (HCT-116 [4]): 1150 nM; IC50 (A549): 67 nM; IC50 (MCF7): 128 nM; IC50 (PC-3): 112 nM; IC50 (U-87 MG): 238 nM; IC50 (SK-OV-3): 309 nM; IC50 (MRC5): 4320 nM; selectivity ratio [5]: 6.85; selectivity ratio [6]: 63.8; selectivity ratio [7]: 33.8; selectivity ratio [8]: 38.6; selectivity ratio [9]: 18.1; selectivity ratio [10]: 14; selectivity ratio [11]: 3.75

Reference: ChEMBL document CHEMBL4673235, “Synthesis and biological evaluation of ethacrynic acid derivatives bearing sulfonamides as potent anti-cancer agents” (Bioorg Med Chem Lett, 2020)
